Data from ChEMBL document CHEMBL2412990, “Synthesis and pharmacological evaluation of new N-phenylpiperazine derivatives designed as homologues of the antipsychotic lead compound LASSBio-579” (Eur J Med Chem, 2013).
Calls of active or inactive are those of the source. The rule behind the calls is not given here.

Legend:
[1] = system: Mus musculus; assay: Antipsychotic activity in CF1 mouse assessed as prevention of ketamine-induced hyperlocomotion at 0.01 mg/kg, po administered 30 mins prior ketamine challenge measured for 20 mins post challenge; format: functional, organism-based; parameters: dose 0.01 mg/kg
How it was run: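 Mice were pretreated (reference drug orally after 2 h fast; test compound i.p.) and placed in the arena centre. Ketamine 10 mg/kg s.c. was given 30 min later. A blinded observer counted total square crossings over 20 min in a dimly lit room. n = 7–8. Analysed by one-way ANOVA with Newman-Keuls post hoc test.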

[2] = system: Mus musculus; assay: Antipsychotic activity in CF1 mouse assessed as prevention of apomorphine-induced climbing behaviour at 0.5 mg/kg, po administered 30 mins prior apomorphine challenge measured 5 to 30 mins post challenge; format: functional, organism-based; parameters: dose 0.5 mg/kg
How it was run: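 Reference drug given orally to mice fasted 2 h. Apomorphine 4 mg/kg s.c. was given 30 min later. Climbing was scored 0–4 at 5-min intervals up to 30 min and summed as the climbing index. n = 8–9. Analysed by one-way ANOVA with Newman-Keuls post hoc test.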

[3] = system: Mus musculus; assay: Antipsychotic activity in CF1 mouse assessed as prevention of ketamine-induced hyperlocomotion at 1 mg/kg, po administered 30 mins prior ketamine challenge measured for 20 mins post challenge; format: functional, organism-based; parameters: dose 1 mg/kg
How it was run: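 Male CF1 mice, dosed orally (10 ml/kg, fasted 2 h) and placed at the centre of the apparatus in a dimly lit room. Ketamine 10 mg/kg was given s.c. 30 min later. A blinded observer counted square crossings over 20 min. n = 7-8. One-way ANOVA with Student-Newman-Keuls post hoc test.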

[4] = system: Mus musculus; assay: Antipsychotic activity in CF1 mouse assessed as prevention of apomorphine-induced climbing behaviour at 15 mg/kg, po administered 30 mins prior apomorphine challenge measured 5 to 30 mins post challenge; format: functional, organism-based; parameters: dose 15 mg/kg
How it was run: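 Male CF1 mice (25-35 g), given the drug orally (10 ml/kg, fasted 2 h) and then kept in metal-bar cages for 30 min. Apomorphine 4 mg/kg was then given s.c. Climbing was scored 0-4 for 1 min at 5, 10, 15, 20, 25 and 30 min, and the scores were summed per animal as a climbing index. n = 8-9. One-way ANOVA with Student-Newman-Keuls post hoc test.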

[5] = molecular target: 5-hydroxytryptamine receptor 2A (Rattus norvegicus) (UniProt P14842); assay: Antagonist activity at 5HT2A receptor in rat brain cortical membranes assessed as inhibition of [3H]-ketanserin binding to receptor after 15 mins by competition assay in absence of GTP; format: cell membranes
Sequence of 5-hydroxytryptamine receptor 2A (Rattus norvegicus) (P14842 whole entry): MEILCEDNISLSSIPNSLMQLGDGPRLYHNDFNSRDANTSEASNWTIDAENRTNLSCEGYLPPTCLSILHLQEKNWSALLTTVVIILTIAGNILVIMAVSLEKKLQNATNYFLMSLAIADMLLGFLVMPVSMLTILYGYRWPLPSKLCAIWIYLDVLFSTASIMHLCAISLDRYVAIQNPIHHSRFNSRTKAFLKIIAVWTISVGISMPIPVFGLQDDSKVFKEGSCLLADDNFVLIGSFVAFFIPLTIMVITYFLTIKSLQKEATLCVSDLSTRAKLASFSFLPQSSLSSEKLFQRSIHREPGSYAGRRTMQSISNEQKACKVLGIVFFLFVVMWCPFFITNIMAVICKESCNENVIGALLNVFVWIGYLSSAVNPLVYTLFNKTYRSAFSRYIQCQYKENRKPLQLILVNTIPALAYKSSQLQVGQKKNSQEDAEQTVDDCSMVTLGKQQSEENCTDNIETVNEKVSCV
How it was run: (§1)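 Rat cortical membranes, 150 µg protein, with 1 nM [3H]-ketanserin and 100 nM prazosin in 50 mM Tris-HCl pH 7.4, 37 °C, 15 min. Non-specific binding was defined with ketanserin. For the GTP shift, paired competition curves were run without and with guanylyl nucleotide (0.1 mM Gpp(NH)p or 1 mM GTP).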

[6] = molecular target: 5-hydroxytryptamine receptor 2A (Rattus norvegicus) (UniProt P14842); assay: Antagonist activity at 5HT2A receptor in rat brain cortical membranes assessed as inhibition of [3H]-ketanserin binding to receptor after 15 mins by competition assay in presence of GTP; format: cell membranes; how it was run: as §1
[7] = molecular target: T1, 5-hydroxytryptamine receptor 1A (Rattus norvegicus) (UniProt P19327); assay: Antagonist activity at 5HT1A receptor in rat brain hippocampal membranes assessed as inhibition of [3H]-8-OH-DPAT binding to receptor after 15 mins by competition assay in absence of GTP; format: cell membranes
T1 sequence (whole entry): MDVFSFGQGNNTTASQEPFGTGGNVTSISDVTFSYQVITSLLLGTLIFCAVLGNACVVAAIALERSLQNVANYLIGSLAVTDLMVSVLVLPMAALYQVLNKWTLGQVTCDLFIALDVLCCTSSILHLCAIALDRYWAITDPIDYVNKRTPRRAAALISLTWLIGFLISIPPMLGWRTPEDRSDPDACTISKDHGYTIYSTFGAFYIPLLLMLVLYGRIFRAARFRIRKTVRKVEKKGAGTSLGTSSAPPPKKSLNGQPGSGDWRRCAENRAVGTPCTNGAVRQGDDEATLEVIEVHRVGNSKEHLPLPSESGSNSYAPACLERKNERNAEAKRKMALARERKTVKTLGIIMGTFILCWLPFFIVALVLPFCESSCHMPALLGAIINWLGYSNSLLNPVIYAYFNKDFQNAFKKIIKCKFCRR
How it was run: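 Hippocampal membranes, 40 µg protein, incubated with 1 nM [3H]-8-OH-DPAT at 37 °C for 15 min under yellow light. Buffer was 50 mM Tris-HCl pH 7.4 with 1 mM CaCl2, 1 mM MnCl2 and pargyline. Non-specific binding was defined with 5-HT. Filters were soaked in 0.5% polyethyleneimine. IC50 came from nonlinear regression fitted with one or two sites. Ki by Cheng-Prusoff, using Kd from saturation experiments.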

[8] = molecular target: T1, 5-hydroxytryptamine receptor 1A (Rattus norvegicus); assay: Antagonist activity at 5HT1A receptor in rat brain hippocampal membranes assessed as inhibition of [3H]-8-OH-DPAT binding to receptor after 15 mins by competition assay in presence of GTP; format: cell membranes

Question: How did the Activity [1] turn out when `O=C(CCCN1CCC(O)(c2ccc(Cl)cc2)CC1)c1ccc(F)cc1` was run?
Answer: Its Activity is “inactive”.

Question: What about the Activity [2] of the same compound?
Answer: Its Activity is “Active”.

Question: What does the source list for `CN1CCN(C2=Nc3cc(Cl)ccc3Nc3ccccc32)CC1`?
Answer: Activity [3]: Active; Activity [4]: Active

Question: With `O=C(c1ccc(F)cc1)C1CCN(CCn2c(=O)[nH]c3ccccc3c2=O)CC1` as the compound, how does the inhibition [5] read?
Answer: The inhibition was “Active”.

Question: What about the inhibition [6] of the same compound?
Answer: Its inhibition is “Active”.

Question: Which inhibition [7] does the source give for `COc1ccccc1N1CCN(CCN(C(=O)c2ccc(F)cc2)c2ccccn2)CC1` here?
Answer: The inhibition was “Active”.

Question: And the inhibition [8]?
Answer: The inhibition was “Active”.
